ChEMBL document CHEMBL4673252, “Discovery and Early Clinical Development of Isobutyl 1-[8-Methoxy-5-(1-oxo-3H-isobenzofuran-5-yl)-[1,2,4]triazolo[1,5-a]pyridin-2-yl]cyclopropanecarboxylate (LEO 39652), a Novel "Dual-Soft" PDE4 Inhibitor for Topical Treatment of Atopic Dermatitis” (J Med Chem, 2020)

Experiments:
[1] = Clearance in human liver microsomes at 0.5 uM incubated for 40 mins in presence of NADPH by LC-MS/MS analysis; format: ADME, Microsome; conditions: read-out: CLH
In short: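 Human liver microsomes (0.5 mg/mL) with 1 mM NADPH and 0.5 μM test compound, incubated for 40 min. Samples were taken before NADPH and at 5, 10, 20, 40 min, quenched with cold acetonitrile containing internal standard, and analysed by LC-MS/MS. Control incubations in buffer and without NADPH. Apparent clearance was calculated from depletion.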

[2] = Half life in human keratinocytes at 1 uM by LC-MS/MS analysis; format: ADME, cell-based, Keratinocyte
In short: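 Plated human epidermal keratinocytes (1 × 10⁴ cells/well) with 1 μM compound in duplicate for up to 24 h; sampled at 0, 1, 2, 4, 24 h, acetonitrile precipitation, LC-MS/MS. Controls in growth medium. Half-life reported.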

[3] = Half life in human whole blood at 0.1 uM by LC-MS/MS analysis; format: ADME, tissue-based
[4] = Clearance in mini pig hepatocytes at 10 uM by UPLC/TOF-MS analysis; format: ADME, cell-based, Sus scrofa domesticus, Hepatocyte; conditions: read-out: CLH
[5] = Clearance in human hepatocytes at 10 uM by UPLC/TOF-MS analysis; format: ADME, cell-based, Hepatocyte
[6] = AUC (0 to 24 hrs) in cynomolgus monkey at 30 mg/kg, sc dosed as single administration; format: ADME, organism-based, Macaca fascicularis; set-up: time < 24 hr, route subcutaneous, dose 30 mg/kg; conditions: in vivo
In short: (§1)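 Single subcutaneous dose of 30 mg/kg.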

[7] = Drug exposure in of Isobutyl 1-[8-Methoxy-5-(1-oxo-3H-isobenzofuran-5-yl)-[1,2,4]-triazolo[1,5-a]pyridin-2-yl]cyclopropanecarboxylate dosed Gottingen mini pig assessed as ratio of drug level to total AUC at 0.5 to 2 mg/kg, iv measured up to 24 hrs by LC-MS/MS analysis; format: ADME, organism-based, Sus scrofa domesticus; conditions: in vivo, BLD = below limit of detection, dose 0.5-2 mg/kg
[8] = Drug exposure in Isobutyl 1-[8-Methoxy-5-(1-oxo-3H-isobenzofuran-5-yl)-[1,2,4]-triazolo[1,5-a]pyridin-2-yl]cyclopropanecarboxylate dosed cynomolgus monkey assessed as ratio of drug level to total AUC; format: ADME, organism-based, Macaca fascicularis; conditions: in vivo
In short: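 Blood was drawn at 0.25–24 h after infusion start and 6, 12, 24 h after infusion end into EDTA-K3, then plasma stabilized with ascorbic acid. LC-MS/MS quantification of parent and metabolites; noncompartmental PK.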

[9] = AUC (0 to 24 hrs) in human patient with atopic dermatitis at 0.25% dosed topically as lipid cream; format: ADME, organism-based; set-up: time < 24 hr, dose 0.25 %; conditions: in vivo, topical or ocular
[10] = Drug exposure in human assessed as ratio of drug level to total AUC at 0.25% of Isobutyl 1-[8-Methoxy-5-(1-oxo-3H-isobenzofuran-5-yl)-[1,2,4]-triazolo[1,5-a]pyridin-2-yl]cyclopropanecarboxylate dosed via topical administration in lipid cream; format: ADME, organism-based; conditions: in vivo, topical_or_ocular
[11] = Cmax in cynomolgus monkey at 30 mg/kg, sc dosed as single administration; format: ADME, organism-based, Macaca fascicularis; set-up: route subcutaneous, dose 30 mg/kg; conditions: in vivo; in short: as §1
[12] = Cmax in human patient with atopic dermatitis at 0.25% dosed topically as lipid cream; format: ADME, organism-based; set-up: dose 0.25 %; conditions: in vivo, topical or ocular

| SMILES | CLint scaled at 0.5 µM [1] | half-life at 1 µM [2] | half-life at 0.1 µM [3] | other results |
| --- | --- | --- | --- | --- |
| COc1ccc(-c2ccc3c(c2)COC3=O)n2nc(C3(C(=O)OC4CCCC4)CC3)nc12 | > 200 mL/min/kg | 12 h | 0.283 h |  |
| COc1ccc(-c2cccc(C#N)c2)n2nc(C3(CC(=O)O)CC3)nc12 | < 10 mL/min/kg |  |  |  |
| COc1ccc(-c2cccc(C#N)c2)n2nc(C3(CO)CC3)nc12 | < 10 mL/min/kg |  |  |  |
| COC(=O)C1(c2nc3c(OC)ccc(-c4ccc5c(c4)COC5=O)n3n2)CC1 | 193 mL/min/kg | > 12 h | < 0.167 h |  |
| COc1ccc(-c2cccc(C#N)c2)n2nc(C3(CCC(=O)O)CC3)nc12 | 16 mL/min/kg |  |  |  |
| CCCCOC(=O)C1(c2nc3c(OC)ccc(-c4ccc5c(c4)COC5=O)n3n2)CC1 | > 200 mL/min/kg | 10 h | 0.333 h |  |
| COc1ccc(-c2ccc3c(c2)COC3=O)n2nc(C3(C(=O)OC4CCCCCC4)CC3)nc12 | > 200 mL/min/kg | 3.7 h | 0.567 h |  |
| COC(=O)c1cccc(-c2ccc(OC)c3nc(C4CC4)nn23)c1 | > 200 mL/min/kg | > 12 h | > 1 h |  |
| COC(=O)c1ccc(-c2ccc(OC)c3nc(C4CC4)nn23)cc1 | > 200 mL/min/kg | > 12 h | > 1 h |  |
| COc1ccc(-c2ccc3c(c2)COC3=O)n2nc(C3(C(=O)OC4CCCCC4)CC3)nc12 | > 200 mL/min/kg | > 12 h | 0.383 h |  |
| CCCOC(=O)C1(c2nc3c(OC)ccc(-c4ccc5c(c4)COC5=O)n3n2)CC1 | 139 mL/min/kg | > 12 h | 0.217 h |  |
| COc1ccc(-c2cccc(C#N)c2)n2nc(C3(CCCO)CC3)nc12 | 33 mL/min/kg |  |  |  |
| COc1ccc(-c2ccc(C(=O)O)c(CO)c2)n2nc(C3(C(=O)OCC(C)(C)O)CC3)nc12 |  |  |  | CLint scaled at 10 µM [4]: 13 mL/min/kg; CLhep predicted at 10 µM [5]: 7.1 mL/min/kg; AUC(0-t) at 24 h [6]: 19.4 ng·h/mL; Drug uptake [7]: Bld; Drug uptake [8]: 1%; AUC(0-t) at 24 h [9]: 0.27 ng·h/mL; Drug uptake [10]: 1%; Cmax ([11]; read-out: Cmax): 10.5 ng/mL; Cmax [12]: 0.029 ng/mL |
| COc1ccc(-c2cccc(C#N)c2)n2nc(C3(CCO)CC3)nc12 | 16 mL/min/kg |  |  |  |
| COc1ccc(-c2ccc3c(c2)COC3=O)n2nc(C3(C(=O)OC(C)C)CC3)nc12 | 97 mL/min/kg | > 12 h | 0.183 h |  |
| COc1ccc(-c2cccc(C#N)c2)n2nc(C3(COC(=O)C(C)C)CC3)nc12 | > 200 mL/min/kg | 1.2 h | 0.467 h |  |
| COc1ccc(-c2ccc3c(c2)COC3=O)n2nc(C3(C(=O)NCC(C)C)CC3)nc12 | > 200 mL/min/kg | 10 h | < 0.167 h |  |

| SMILES | CLint scaled at 0.5 µM [1] | half-life at 1 µM [2] | half-life at 0.1 µM [3] | other results |
| --- | --- | --- | --- | --- |
| COc1ccc(-c2ccc3c(c2)COC3=O)n2nc(C3(C(=O)OC(C)(C)C)CC3)nc12 | > 200 mL/min/kg | > 12 h | 0.183 h |  |
| COC(=O)c1cccc(-c2ccc(OC)c3nc(C4(C(=O)NCC(C)C)CC4)nn23)c1 | > 200 mL/min/kg | > 12 h | > 1 h |  |
| CCOC(=O)C1(c2nc3c(OC)ccc(-c4ccc5c(c4)COC5=O)n3n2)CC1 | 140 mL/min/kg | > 12 h | 0.183 h |  |
| COc1ccc(-c2ccc3c(c2)COC3=O)n2nc(C3CC3)nc12 | 64 mL/min/kg | > 12 h | 0.2 h |  |
| COc1ccc(-c2ccc3c(c2)COC3=O)n2nc(C3(C(=O)O[C@@H]4CCOC4)CC3)nc12 | 101 mL/min/kg | > 12 h | < 0.167 h |  |
| COc1ccc(-c2ccc3c(c2)COC3=O)n2nc(C3(C(=O)OC[C@@H](C)CO)CC3)nc12 | 64 mL/min/kg | > 12 h | < 0.167 h |  |
| COc1ccc(-c2cccc(C#N)c2)n2nc(C3(C(=O)O)CC3)nc12 | < 10 mL/min/kg |  |  |  |
| COC(=O)c1ccc(-c2ccc(OC)c3nc(C4(C(=O)NCC(C)C)CC4)nn23)cc1 | > 200 mL/min/kg | 9 h |  |  |
| COc1ccc(-c2ccc3c(c2)COC3=O)n2nc(C3(C(=O)O[C@H]4CCOC4)CC3)nc12 | 77 mL/min/kg | > 12 h | < 0.167 h |  |
| COc1ccc(-c2ccc3c(c2)COC3=O)n2nc(C3(C(=O)OCC(C)(C)O)CC3)nc12 | 66 mL/min/kg | > 12 h | 0.2 h | CLint scaled at 10 µM [4]: > 26 mL/min/kg; CLhep predicted at 10 µM [5]: 16 mL/min/kg; AUC ([6]; 24 h, BLD = below limit of detection): Bld; Drug uptake [7]: Bld; Drug uptake [8]: 0.1%; Drug uptake ([10]; BLD = below limit of detection): Bld; Cmax ([11]; BLD = below limit of detection): Bld |
| COc1ccc(-c2ccc3c(c2)COC3=O)n2nc(C3(C(=O)OC[C@H](C)CO)CC3)nc12 | 66 mL/min/kg | > 12 h | < 0.167 h |  |
| COc1ccc(-c2ccc3c(c2)COC3=O)n2nc(C3(C(=O)OC4COC4)CC3)nc12 | 97 mL/min/kg | > 12 h | < 0.167 h |  |
| COc1ccc(-c2ccc3c(c2)COC3=O)n2nc(C3(C(=O)OC4CCC4)CC3)nc12 | > 200 mL/min/kg | > 9 h | < 0.167 h |  |
| COc1ccc(-c2cccc(C#N)c2)n2nc(C3(C(=O)OCC(C)C)CC3)nc12 | > 200 mL/min/kg | > 12 h | > 1 h |  |
| COc1ccc(-c2cccc3c2COC3=O)n2nc(C3(C(=O)NCC(C)C)CC3)nc12 | 95 mL/min/kg | > 12 h | > 1 h |  |
| COc1ccc(-c2cccc3c2COC3=O)n2nc(C3CC3)nc12 | < 10 mL/min/kg | > 12 h | 0.25 h |  |
| CC[C@H](C)OC(=O)C1(c2nc3c(OC)ccc(-c4ccc5c(c4)COC5=O)n3n2)CC1 | > 200 mL/min/kg | > 12 h | 0.183 h |  |
